Bioassay records (PubChem BioAssay)
bovine MsrA act: activates bovine MsrA enzyme | activation, % at 10.6 µM | purified bovine MsrA, absorbance read-out | 360,000 compounds, 0.3% hits; in the data active means activation above about 7.5%
SKN-1 inh: blocks SKN-1 activity in C. elegans; C. elegans VP596 Pgst-4::GFP/RFP ratio, acrylamide-induced, 24 h; inhibition, % at 21.8 µM; 360,000 compounds, 0.49% hits;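 active means interference check ratio from 0.5 to 1.5 plus GFP to RFP signal ratio inhibition reaching or exceeding a fixed threshold, cut at about 30% in these data, passing the limit was not always enough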
pCIP destab: compounds decreasing mouse p/CIP protein stability | F442A p/CIP-EGFP cells, EGFP fluorescence, 16 h | decrease of EGFP signal, % at 10 µM | 290,000 compounds, 0.01% hits;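 active means EGFP signal decrease of at least 30% at 10 µM or well 3 SD below plate mean, unless failing retest; inactive means the rest, including hits failing retest or dose response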
MsrA inhibitor: inhibitors of bovine MsrA. purified bovine MsrA, absorbance read-out. inhibition, % at 15.5 µM. 360,000 compounds, 0.75% hits. AID 651718
MT1-MMP act inh: MT1-MMP (human) activation inhibition. AID 651647. HT1080 RFP-PRO-GFP cells, GFP/RFP ratio fluorescence, overnight; percent of plate control window, DMSO zero. GFP/RFP ratio change, % at 20 µM. P50281. 360,000 compounds, 0.061% hits;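 active means GFP/RFP ratio change of at least 30% with cell ATP level not reduced by more than half and red fluorescence within 50% of control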
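Assay system: HT1080 cells carrying an RFP-PRO-GFP reporter | Dosing: Single dose of 20 µM compound, 1% DMSO final | Incubation: Cells overnight before dosing, compound overnight, 37 °C, 5% CO2 | Evaluation: GFP/RFP fluorescence ratio | Control set: DMSO and RFP-L50D-GFP cell wells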
MsrA inh confirm: confirmation of bovine MsrA inhibitors; shares compounds with MsrA inhibitor; purified bovine MsrA, absorbance read-out; inhibition, % at 15.5 µM; 2,300 compounds, 41% hits;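 further: coupled to thioredoxin reductase with NADPH and selenocystamine and DMSO as substrate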
Each line names hits and unclear results; the compound was inactive in the other large screens (follow-up assays come after a bar, where shown). An excerpt weighted towards active compounds, which were near 1.6% of everything screened. Unless noted, no stated cut-off is given here; in the data, active means inhibition above about 4.5%; inactive means the rest.

O=C(O)c1cccc(Cn2c(Cl)c(/C=N/NC(=O)c3ccccc3O)sc2=O)c1	MsrA inhibitor 5.0 | MsrA inh confirm inactive
Cc1ncc(CO)c(CO)c1O	none (no result: pCIP destab)
CCOC(=O)C1=C(C(=O)OCC)C2N(Cc3ccc(C#N)cc3)c3ccccc3[C@@]23C[C@@H](C(=O)OC)N(S(=O)(=O)c2ccc(C#N)cc2)C3=N1 (stereo partly drawn)	none (no result: bovine MsrA act, SKN-1 inh, pCIP destab, MT1-MMP act inh)
COc1ccc(N=Cc2ccc(N(CCC#N)CCC#N)cc2)cc1	MsrA inhibitor 4.9 (no result: pCIP destab) | MsrA inh confirm 4.9
C[C@@H]1CN([C@@H](C)CO)C(=O)CCCn2cc(nn2)CO[C@H]1CN(C)C(=O)Nc1ccc(F)cc1	none (no result: bovine MsrA act, SKN-1 inh, pCIP destab, MT1-MMP act inh)
C(=C\c1ccco1)/C=N/n1cnnc1	MsrA inhibitor 4.7 | MsrA inh confirm 5.7
C[C@@H]1ON(C)[C@H]2C[C@H]3c4[nH]c5cccc(-c6ccccc6F)c5c4CCN3C(=O)[C@@H]12	none (no result: bovine MsrA act, SKN-1 inh, pCIP destab, MT1-MMP act inh)
C/C(=N\NC(=O)c1ccc(NS(=O)(=O)c2cccs2)cc1)c1ccc(O)cc1O	MsrA inhibitor 5.5 | MsrA inh confirm 4.7
Cc1ccsc1/C=N/Nc1nc2ccccc2[nH]1	MsrA inhibitor 4.8 | MsrA inh confirm inactive
Cn1c(=O)n(C)c2cc(/C=C3/SC(=O)N(CC(=O)N4CCOCC4)C3=O)ccc21	MsrA inhibitor 4.8 | MsrA inh confirm inactive
CCSc1ncc(/C=N/Nc2ccc(Cl)cc2)n1C	none
COc1ccc(C(=O)N/N=C/c2sc(=O)n(Cc3cccc(C(=O)O)c3)c2Cl)cc1	MsrA inhibitor 9.0 | MsrA inh confirm 5.6
C/C(=N\Nc1ccc(C(F)(F)F)cc1[N+](=O)[O-])C1CC1	MsrA inhibitor 9.2 | MsrA inh confirm 8.8
Cc1ccc(/C=C2\C(=N)N3N=C(CC(=O)N4CCOCC4)SC3=NC2=O)o1	MsrA inhibitor 5.2 | MsrA inh confirm inactive
COC(=O)C1=C(C)N(Cc2cccc(C(F)(F)F)c2)C(=NCC2CC2)NC1c1cccc(Cl)c1 (stereo not drawn)	none (no result: bovine MsrA act, SKN-1 inh, pCIP destab, MT1-MMP act inh)
CCN(/N=C/c1cccs1)c1cc(=O)n(C)c(=O)[nH]1	MsrA inhibitor 7.2 | MsrA inh confirm 6.7
O=C(CSc1nnc(SCc2ccc(Cl)cc2)s1)N/N=C/c1ccc(Cl)cc1Cl	none
COC(=O)CNC(=O)c1ccccc1	none (no result: pCIP destab)
CCN1C(=O)/C(=C\N(C)C)NC1=S	MsrA inhibitor 5.0 | MsrA inh confirm inactive
C(=N\Nc1nc2ccccc2[nH]1)/c1cccs1	none
COCCNC(=S)N/N=C/c1ccc(N2CCOCC2)cc1	MsrA inhibitor 8.1 | MsrA inh confirm 5.9
O=C(NC(=S)NCCCN1CCOCC1)c1cccc2ccccc12	MsrA inhibitor 9.4 | MsrA inh confirm inactive
COc1cccc(/C=N/NC(=O)c2cc3c(OC)cccc3[nH]2)c1O	none
COc1ccc(/C=N/NC(=O)c2[nH]c3ccc(Cl)cc3c2-c2ccccc2)c(C(=O)O)c1OC	MsrA inhibitor 5.2 | MsrA inh confirm 6.5
COc1ccc(/C=C/C(=O)NC(=S)NNC(=O)c2ccco2)cc1	MsrA inhibitor 5.5 | MsrA inh confirm 4.9
Cc1c(NC(=O)C(C)OC(=O)/C=C/c2ccccc2)c(=O)n(-c2ccccc2)n1C (stereo not drawn)	none
Cn1nnc2sc3c(c2c1=O)CCCC3	MsrA inhibitor 5.0 | MsrA inh confirm 5.8
O=C1OC(c2ccc(Cl)cc2)=N/C1=C\C=C\c1ccco1	MsrA inhibitor 4.7 | MsrA inh confirm inactive
Clc1cccc(N/N=C/c2ccc(N3CCOCC3)cc2)c1	none
O=C(CC1Sc2ccccc2NC1=O)NNc1ccc(F)cc1 (stereo not drawn)	none (no result: pCIP destab)
Cc1ccsc1/C=C1\SC(N)=NC1=O	MsrA inhibitor 5.0 | MsrA inh confirm inactive
CCCCCCCCN1C(=O)N(Cc2ccc(OC)cc2)S(=O)(=O)c2ccc(F)cc21	none (no result: bovine MsrA act, SKN-1 inh, pCIP destab, MT1-MMP act inh)
COc1cccc(N=Nc2ccc3ccccc3c2O)c1	none
Cc1ccccc1NC1=C/C(=N\S(=O)(=O)c2cccs2)c2ccccc2C1=O	MsrA inhibitor 16.0 (no result: pCIP destab) | MsrA inh confirm 29.3
CCCCOCC1CN(CCCC)S(=O)(=O)c2c(cccc2Sc2ccc(OC)c(OC)c2)O1 (stereo not drawn)	none (no result: bovine MsrA act, SKN-1 inh, pCIP destab, MT1-MMP act inh)
CCOC(=O)C1=C(C)NC(C)=C(C(=O)OCC)C1C(=O)OCC(=O)NC	MsrA inhibitor 11 | MsrA inh confirm inactive
